In one experiment the test system is Jurkat. Put plainly: Inhibitory concentration required for 50% apoptosis induction was evaluated using jurkat cells (T-lymphoma cells). It counts as functional, cell-based. To be noted: Homo sapiens. Summed up: (§1)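 Jurkat T-lymphoma cells exposed 24 h to rising concentrations (0.1–100 μM). Ethanol-fixed cells then RNase-digested and stained with propidium iodide. Flow-cytometric cell-cycle analysis scored the hypodiploid (sub-G0/G1) fraction as apoptotic cells with fragmented DNA. IC50 taken from these concentration–response series.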
Regarding `CCCCCCCCCCCCCCC(CO)NC(=O)OC(C)(C)C` (stereo not given), it took 28 µM to reach half-maximal inhibition (IC50).

Regarding `CCCCCCCCCCCCCCC(CN(CC(=O)OCC)CC(=O)OCC)NC(=O)OC(C)(C)C` (stereo not given), the IC50 was more than 60 µM.

Compound `CCCCCCCCCCCCCCC(N)CN(CC(=O)OCC)CC(=O)OCC` (stereo not given) came in with an IC50 of 32 µM.

In the case of `CCCCCCCCCCCCCCC(CNCC)NC(=O)OC(C)(C)C` (stereo not given), the midpoint of inhibition, the IC50, lay at 6 µM. Compared with the last compound, the IC50 is about 5.3-fold lower.

As to `CCCCCCCCCCCCCCC(CN(CC)CC)NC(=O)OC(C)(C)C` (stereo not given), the midpoint of inhibition, the IC50, lay at 21 µM.

Regarding `CCCCCCCCCCCCCCC(N)CN` (stereo not given), the IC50 was 55 µM.

In turn, `CCCCCCCCCCCCCCC(CNCC(=O)OCC)NC(=O)OC(C)(C)C` (stereo not given) registered an IC50 of 28 µM.

`CCCCCCCCCCCCCCC(CNCCCCC(=O)O)NC(=O)OC(C)(C)C` (stereo not given) displayed an IC50 of 18 µM. This IC50 lies about 1.6-fold lower than the previous one.

Compound `CCCCCCCCCCCCCCC(N)CO` (stereo not given) had an IC50 of 7 µM.

`CCCCCCCCCCCCCCC(COCc1ccccc1)NC(=O)CCC(=O)O` (stereo not given) showed an IC50 of 30 µM. Against the preceding compound, the IC50 is about 4.3-fold higher.

Compound `CCCCCCCCCCCCCCC(CO)NCCCCCC` (stereo not given) registered an IC50 of 6 µM.

For the compound `CCCCCCCCCCCCCCC(N)COCc1ccccc1` (stereo not given), inhibition was half-maximal at 3 µM (IC50).

Compound `CCCCCCCCCCCCCCC(COCc1ccccc1)N(CC)CC` (stereo not given) gave an IC50 of 20 µM.

In turn, `CCCCCCCCCCCCCCC(CO)N(CC)CC` (stereo not given) had an IC50 of 1 µM.

`CCCCCCCCCCCCCCC(COCc1ccccc1)NCC(=O)O` (stereo not given) displayed an IC50 of 3 µM.

Consider `CCCCCCCCCCCCCCC(O)CNCc1ccccc1` (stereo not given), for which half-maximal inhibition (IC50) required 27 µM.

On to `CCCCCCCCCCCCCCC(O)CNC1CCCCC1` (stereo not given), for which it took 6 µM to reach half-maximal inhibition (IC50).

In the case of `CCCCCCCCCCCCCCC(N)CN(CC)CC` (stereo not given), the IC50 was determined as 7 µM.

`CCCCCCCCCCCCCCC(CN)NC(=O)OC(C)(C)C` (stereo not given) returned an IC50 of 6 µM.

On to `CCCCCCCCCCCCCCC(CO)NCC` (stereo not given), for which the IC50 stood at 6 µM.

With `CCCCCCCCCCCCCCC(N)CNCC(=O)O` (stereo not given), the concentration for half-maximal inhibition (IC50) was determined as 31 µM. This IC50 lies about 5.2-fold higher than the previous one.

The compound `CCCCCCCCCCCCCCC(CO)NC(=O)CCCC(=O)O` (stereo not given) displayed an IC50 of 24 µM.

`CCCCCCCCCCCCCCC(N)CNCCCCC(=O)O` (stereo not given) gave an IC50 of 55 µM.

Take `CCCCCCCCCCCCCCC(COCc1ccccc1)NC(=O)CCCC(=O)O` (stereo not given): the IC50 was more than 50 µM.

`CCCCCCCCCCCCCCC(COCc1ccccc1)NCC` (stereo not given) showed an IC50 of 6 µM.

A further experiment has as its system Jurkat. Put plainly: Inhibitory concentration required for 50% apoptosis induction was evaluated using jurkat cells (T-lymphoma cells); NA means not active.
Details: not given; call rule not given here
It counts as functional, cell-based, Homo sapiens. Summed up: as §1
Turning to `CCCCCCCCCCCCCCC(=O)NC(CCCCCCCCCCCCCC)COC(=O)CCCCCC` (stereo not given), the IC50 entry is on record as “Not Active”.

For the compound `CCCCCCCCCCCCCCC(=O)NC(CCCCCCCCCCCCCC)COC(=O)CCCCCCCCCCCCCC` (stereo not given), the IC50 entry is recorded as “Not Active”.

As for `CCCCCCCCCCCCCCC(CN(CC)CC)NCCCCC(=O)O` (stereo not given), the IC50 entry is on record as “Not Active”.

On to `CCCCCCCCCCCCCCC(COC(=O)CCCCCC)NC(=O)CCCCCC` (stereo not given), for which the IC50 entry is “Not Active”.

Regarding `CCCCCCCCCCCCCCC(N)CNCC(=O)OCC` (stereo not given), the IC50 entry is “Not Active”.
